# Test results reported in ChEMBL document CHEMBL1143221, “Two-carbon-elongated HIV-1 protease inhibitors with a tertiary-alcohol-containing transition-state mimic” (J Med Chem, 2008).
# Columns and labels:
# Protease = Protease (Human immunodeficiency virus 1, UniProt Q9YQ12); assay: Inhibition of HIV1 protease expressed in Escherichia coli
# [1] = system: Human immunodeficiency virus 1; assay: Antiviral activity against HIV1 in MT4 cells by XTT assay; format: functional, organism-based; conditions: Human immunodeficiency virus 1, MT4
# [2] = Cytotoxicity against human MT4 cells; format: cell-based
# [3] = Permeability from apical to basolateral side of human Caco-2 cell membrane; format: ADME, cell-based
# [4] = Metabolic stability in human liver microsomes after 30 mins; format: ADME, Microsome; conditions: read-out: Stability
# Outline: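 Test compound incubated with human liver microsomes for 30 min at 37 °C. Read-out is percent parent compound remaining.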
# Chain of Protease (Q9YQ12 whole entry): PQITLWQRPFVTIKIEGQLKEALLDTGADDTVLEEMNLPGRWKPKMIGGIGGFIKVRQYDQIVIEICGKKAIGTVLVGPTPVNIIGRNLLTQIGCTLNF
SMILES,Ki (Protease) [nM],EC50 [1] [nM],CC50 [2] [nM],Papp A→B [3] [×10⁻⁶ cm/s],remaining at 0.5 h [4] [%]
COC(=O)N[C@H](C(=O)NN(CCC[C@](O)(Cc1ccccc1)C(=O)N[C@H]1c2ccccc2C[C@H]1O)Cc1ccc(Br)cc1)C(C)(C)C,420,> 10000,> 10000,> 20,–
COC(=O)N[C@H](C(=O)NN(CCC[C@@](O)(Cc1ccccc1)C(=O)N[C@H]1c2ccccc2C[C@H]1O)Cc1ccccc1)C(C)(C)C,5.7,1200,> 10000,< 20,–
COC(=O)N[C@H](C(=O)NN(CCC[C@@](O)(Cc1ccccc1)C(=O)N[C@H]1c2ccccc2C[C@H]1O)Cc1ccc(Br)cc1)C(C)(C)C,–,850,> 10000,> 20,–
COC(=O)N[C@H](C(=O)NN(CCC[C@@](O)(Cc1ccccc1)C(=O)N[C@H]1c2ccccc2C[C@H]1O)Cc1ccc(N2CCOCC2)cc1)C(C)(C)C,3.6,500,> 10000,–,–
COC(=O)N[C@H](C(=O)NN(Cc1ccc(Br)cc1)C[C@](O)(Cc1ccccc1)C(=O)N[C@H]1c2ccccc2C[C@H]1O)C(C)(C)C,–,1100,–,–,–
COC(=O)N[C@H](C(=O)NN(CCC[C@@](O)(Cc1ccccc1)C(=O)N[C@H]1c2ccccc2C[C@H]1O)Cc1ccc(CN2CCOCC2)cc1)C(C)(C)C,11,880,> 10000,–,–
COC(=O)N[C@H](C(=O)NN(CCC[C@@](O)(Cc1ccccc1)C(=O)N[C@H]1c2ccccc2C[C@H]1O)Cc1ccc(-c2ccncc2)cc1)C(C)(C)C,2.8,170,> 10000,< 20,94
COC(=O)N[C@H](C(=O)NN(CCC[C@@](O)(Cc1ccccc1)C(=O)N[C@H]1c2ccccc2C[C@H]1O)Cc1ccc(-c2ccccc2)cc1)C(C)(C)C,7.3,780,7500,> 20,–
COC(=O)N[C@H](C(=O)NN(CCC[C@@](O)(Cc1ccccc1)C(=O)N[C@H]1c2ccccc2C[C@H]1O)Cc1ccc(C#N)cc1)C(C)(C)C,2.9,1200,> 10000,–,–
COC(=O)N[C@H](C(=O)NN(CCC[C@@](O)(Cc1ccccc1)C(=O)N[C@H]1c2ccccc2C[C@H]1O)Cc1ccc(-c2cncnc2)cc1)C(C)(C)C,2.4,220,> 10000,–,–
COC(=O)N[C@H](C(=O)NN(CCC[C@@](O)(Cc1ccccc1)C(=O)N[C@H]1c2ccccc2C[C@H]1O)Cc1ccc(OCc2cnc(Cl)s2)cc1)C(C)(C)C,–,600,> 10000,–,–
COC(=O)N[C@H](C(=O)NN(CCC[C@@](O)(Cc1ccccc1)C(=O)N[C@H]1c2ccccc2C[C@H]1O)Cc1ccc(I)cc1)C(C)(C)C,4.5,820,> 10000,–,–
COC(=O)N[C@H](C(=O)NN(CCC[C@@](O)(Cc1ccccc1)C(=O)N[C@H]1c2ccccc2C[C@H]1O)Cc1ccc(N(C)C)cc1)C(C)(C)C,4.9,980,> 10000,–,–
COC(=O)N[C@H](C(=O)NN(Cc1ccc(-c2cccnc2)cc1)C[C@](O)(Cc1ccccc1)C(=O)N[C@H]1c2ccccc2C[C@H]1O)C(C)(C)C,–,180,> 10000,–,–
COC(=O)N[C@H](C(=O)NN(CCC[C@@](O)(Cc1ccccc1)C(=O)N[C@H]1c2ccccc2C[C@H]1O)Cc1ccc(-c2cccnc2)cc1)C(C)(C)C,3.6,190,> 10000,< 20,94
COC(=O)N[C@H](C(=O)NN(CCC[C@@](O)(Cc1ccccc1)C(=O)N[C@H]1c2ccccc2C[C@H]1O)Cc1ccc(Cl)cc1)C(C)(C)C,3.4,910,> 10000,–,–

SMILES,Ki (Protease) [nM],EC50 [1] [nM],CC50 [2] [nM],Papp A→B [3] [×10⁻⁶ cm/s],remaining at 0.5 h [4] [%]
COC(=O)N[C@H](C(=O)NN(CCC[C@@](O)(Cc1ccccc1)C(=O)N[C@H]1c2ccccc2C[C@H]1O)Cc1ccc(-c2nc(C(C)(C)C)cs2)cc1)C(C)(C)C,24,1000,> 10000,–,–
COC(=O)N[C@H](C(=O)NN(CCC[C@](Cc1ccccc1)(O[Si](C)(C)C(C)(C)C)C(=O)N[C@H]1c2ccccc2C[C@H]1O)Cc1ccc(Br)cc1)C(C)(C)C,190,> 10000,5800,–,–
COC(=O)N[C@H](C(=O)NN(CCC[C@@](O)(Cc1ccccc1)C(=O)N[C@H]1c2ccccc2C[C@H]1O)Cc1ccc(-c2nccs2)cc1)C(C)(C)C,2.3,210,> 10000,> 20,–
COC(=O)N[C@H](C(=O)NN(CCC[C@@](O)(Cc1ccccc1)C(=O)N[C@H]1c2ccccc2C[C@H]1O)Cc1ccc(-c2csc(C)n2)cc1)C(C)(C)C,3.5,510,> 10000,–,–
COC(=O)N[C@H](C(=O)NN(CCC[C@@](O)(Cc1ccccc1)C(=O)N[C@H]1c2ccccc2C[C@H]1O)Cc1ccc(-c2noc(C)n2)cc1)C(C)(C)C,3.6,190,> 10000,–,–
COC(=O)N[C@H](C(=O)NN(CCC[C@@](O)(Cc1ccccc1)C(=O)N[C@H]1c2ccccc2C[C@H]1O)Cc1ccc(-c2ccsc2)cc1)C(C)(C)C,10,560,> 10000,–,–
COC(=O)N[C@H](C(=O)NN(CCC[C@@](O)(Cc1ccccc1)C(=O)N[C@H]1c2ccccc2C[C@H]1O)Cc1ccc(-n2ccnc2)cc1)C(C)(C)C,3.3,170,> 10000,–,–
COC(=O)N[C@H](C(=O)NN(CCC[C@](Cc1ccccc1)(O[Si](C)(C)C(C)(C)C)C(=O)N[C@H]1c2ccccc2C[C@H]1O[Si](C)(C)C(C)(C)C)Cc1ccc(Br)cc1)C(C)(C)C,980,> 10000,> 10000,–,–
COC(=O)N[C@H](C(=O)NN(CCC[C@@](O)(Cc1ccccc1)C(=O)N[C@H]1c2ccccc2C[C@H]1O)Cc1ccc(F)cc1)C(C)(C)C,6.7,980,> 10000,–,–
COC(=O)N[C@H](C(=O)NN(Cc1ccc(Br)cc1)C(=O)CC[C@@](O)(Cc1ccccc1)C(=O)N[C@H]1c2ccccc2C[C@H]1O)C(C)(C)C,–,> 10000,> 10000,–,–
COC(=O)N[C@H](C(=O)NN(CCC[C@@](O)(Cc1ccccc1)C(=O)N[C@H]1c2ccccc2C[C@H]1O)Cc1ccc(-c2cn3ccsc3n2)cc1)C(C)(C)C,2.3,480,> 10000,–,–
COC(=O)N[C@H](C(=O)NN(CCC[C@@](O)(Cc1ccccc1)C(=O)N[C@H]1c2ccccc2C[C@H]1O)CC(C)C)C(C)(C)C,6.8,1800,> 10000,–,–
COC(=O)N[C@H](C(=O)NN(CCC[C@@](O)(Cc1ccccc1)C(=O)N[C@H]1c2ccccc2C[C@H]1O)Cc1ccc(-c2ccccn2)cc1)C(C)(C)C,2.8,470,> 10000,–,–
CC(C)(C)NC(=O)[C@@H]1CN(Cc2cccnc2)CCN1C[C@@H](O)C[C@@H](Cc1ccccc1)C(=O)N[C@H]1c2ccccc2C[C@H]1O,–,41,–,–,–
COC(=O)N[C@H](C(=O)N[C@@H](Cc1ccccc1)[C@@H](O)CN(Cc1ccc(-c2ccccn2)cc1)NC(=O)[C@@H](NC(=O)OC)C(C)(C)C)C(C)(C)C [ATAZANAVIR],2.7,3.9,–,–,–
